ChEMBL document CHEMBL3085690, “Naturally occurring antimicrobial peptide OH-CATH30 selectively regulates the innate immune response to protect against sepsis” (J Med Chem, 2013)
The source made the active and inactive calls. The calls are words filed in the database; no cut-off is given here. Peptide text beside a SMILES is read from it.

Tests used:
Mus musculus [1] = assay: Stimulation of innate immune response in Kunming mouse assessed as increase of neutrophils in peritoneal lavage at 10 mg/kg, ip after 5 hrs; type: functional, organism-based; set-up: dose 10 mg/kg
Outline: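 Female Kunming mice were given peptide ip at 10 mg/kg. At 5 h, peritoneal cells were recovered by lavage with 2 mL PBS and counted. Cells were stained with anti-F4/80-PE and GR1-FITC for 30 min at room temperature and typed by flow cytometry: neutrophils GR1+/F4/80−, resident monocytes/macrophages GR1−/F4/80+, inflammatory monocytes GR1+/F4/80+. Data are mean ± SD from three mice, unpaired t test.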

BMDM [2] = assay: Induction of CXCL1 mRNA up-regulation in mouse BMDM at 20 ug/ml after 3 hrs by qRT-PCR analysis; type: functional
Outline: (§1)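 Murine BMDMs stimulated with peptide, then target mRNA quantified by qRT-PCR. Expression normalized to GAPDH, with untreated cells set to 1.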

BMDM [3] = assay: Induction of CXCL2 mRNA up-regulation in mouse BMDM at 20 ug/ml after 3 hrs by qRT-PCR analysis; type: functional; outline: as §1
Mus musculus [4] = assay: Stimulation of innate immune response in Kunming mouse assessed as increase of IL-1Ra level in peritoneal lavage at 10 mg/kg, ip after 5 hrs; type: functional, organism-based; set-up: dose 10 mg/kg
Outline: (§2)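 Female Kunming mice (18−22 g) received a single ip injection of peptide at 10 mg/kg in sterile saline. Peritoneal lavage was collected in 2 mL of cold sterile saline 5 h later, and cytokines and chemokines were measured by ELISA. Data are mean ± SD from four mice, compared by unpaired t test.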

BMDM [5] = assay: Induction of CXCL5 mRNA up-regulation in mouse BMDM at 20 ug/ml after 3 hrs by qRT-PCR analysis; type: functional; outline: as §1
BMDM [6] = assay: Increase of TNFalpha protein level in mouse BMDM at 20 ug/ml after 18 hrs by ELISA; type: functional
Outline: (§3)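 Bone marrow-derived macrophages (RPMI 1640, 10% FCS, 20% L929-conditioned medium) stimulated with peptide for 18 h. Cytokines and chemokines in culture supernatant quantified by sandwich ELISA. Mean ± SD from three independent experiments, unpaired t test.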

Mus musculus [7] = assay: Stimulation of innate immune response in ip dosed Kunming mouse assessed as protection against Escherichia coli ATCC 25922-induced mortality by measuring survival rate measured up to 7 days; type: functional, organism-based
Outline: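 Kunming mice were challenged ip with E. coli 25922 at 2.5 × 10^8 CFU/mouse (n = 10). A single ip dose of peptide, from 1 to 10 mg/kg in sterile saline, was given 5 h before infection. Survival was followed for up to 7 days and compared by log-rank test.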

BMDM [8] = assay: Increase of IL-6 protein level in mouse BMDM at 20 ug/ml after 18 hrs by ELISA; type: functional; outline: as §3
Mus musculus [9] = assay: Stimulation of innate immune response in Kunming mouse assessed as protection against Pseudomonas aeruginosa ATCC 27853-induced mortality by measuring survival rate at 10 mg/kg, ip administered 5 hrs before bacterial infection measured up to 7 days; type: functional; details: route intraperitoneal
Outline: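 Female Kunming mice (18−22 g) received a single ip dose in sterile saline 5 h before ip challenge with P. aeruginosa 27853 (8 × 10^7 CFU/mouse; n = 8) or S. aureus 25923 (2 × 10^8 CFU/mouse; n = 10). Mice were checked every 6 h for up to 7 days, with a humane end point. Curves were compared by log-rank test.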

BMDM [10] = assay: Increase of CXCL2 protein level in mouse BMDM at 20 ug/ml after 18 hrs by ELISA; type: functional; outline: as §3
[11] = Increase of CXCL2 protein level in mouse BMDM at 10 ug/ml after 18 hrs by ELISA; type: functional; outline: as §3
Mus musculus [12] = assay: Stimulation of innate immune response in Kunming mouse infected with Pseudomonas aeruginosa ATCC 27853 assessed as effect on CCL2 production in peritoneal lavage at 10 mg/kg, ip after 3 hrs by ELISA; type: functional, organism-based; set-up: dose 10 mg/kg
Outline: (§4)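 Mice were pretreated ip with peptide at 10 mg/kg 5 h before ip challenge with P. aeruginosa 27853 at 8 × 10^7 CFU/mouse. CCL2 and CXCL2 were measured in peritoneal lavage collected 3 h after inoculation. TNF-α and IL-6 were measured in serum collected 5 h after inoculation. All were read by ELISA; data are mean ± SD from four mice, unpaired t test.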

BMDM [13] = assay: Increase of CXCL1 protein level in mouse BMDM at 20 ug/ml after 18 hrs by ELISA; type: functional; outline: as §3
Mus musculus [14] = species on record: Mus musculus; assay: Activation of JNK in mouse BMDM assessed as phosphorylation at 10 ug/ml by Western blotting
Outline: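 BMDMs cultured in RPMI 1640 with 10% FCS and 20% L929-conditioned medium. Lysates separated by 10% SDS-PAGE, blotted to PVDF and blocked in 5% BSA. Probed for phospho-JNK/JNK or phospho-p38/p38, then HRP goat anti-rabbit IgG, chemiluminescence read-out.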

Mus musculus [15] = assay: Stimulation of innate immune response in Kunming mouse infected with Pseudomonas aeruginosa ATCC 27853 assessed as effect on CXCL2 production in peritoneal lavage at 10 mg/kg, ip after 3 hrs by ELISA; type: functional, organism-based; set-up: dose 10 mg/kg; outline: as §4
Mus musculus [16] = assay: Stimulation of innate immune response in clodronate liposomes treated Kunming mouse monocytes depletion model assessed as recruitment of neutrophils at 10 mg/kg, ip; type: functional, organism-based; set-up: dose 10 mg/kg
Mus musculus [17] = assay: Stimulation of innate immune response in Kunming mouse assessed as increase of IL-1beta level in peritoneal lavage at 10 mg/kg, ip after 5 hrs; type: functional, organism-based; set-up: dose 10 mg/kg; outline: as §2
BMDM [18] = assay: Induction of CCL2 mRNA up-regulation in mouse BMDM at 20 ug/ml after 3 hrs by qRT-PCR analysis; type: functional; outline: as §1
BMDM [19] = assay: Increase of CXCL2 production in mouse BMDM after 6 hrs by ELISA in presence of CD14 Ab; type: functional
RAW264.7 = assay: Inhibition of LPS-induced TNFalpha production in mouse RAW264.7 cells 2 to 50 ug/ml after 6 hrs by ELISA; type: functional, cell-based
[20] = Increase of IL-10 protein level in mouse BMDM at 10 ug/ml after 18 hrs by ELISA; type: functional; outline: as §3
Mus musculus [21] = assay: Stimulation of innate immune response in Kunming mouse assessed as protection against bacteria-induced mortality by measuring survival rate at 10 mg/kg, ip measured up to 7 days; type: functional, organism-based; set-up: dose 10 mg/kg
Mus musculus [22] = assay: Stimulation of innate immune response in Kunming mouse infected with Pseudomonas aeruginosa ATCC 27853 assessed as effect on IL-6 production in peritoneal lavage at 10 mg/kg, ip after 5 hrs by ELISA; type: functional, organism-based; set-up: dose 10 mg/kg
Mus musculus [23] = assay: Stimulation of innate immune response in Kunming mouse assessed as protection against Escherichia coli ATCC 25922-induced mortality by measuring survival rate at 10 mg/kg, ip administered 3 hrs after bacterial infection measured up to 7 days; type: functional, organism-based; set-up: dose 10 mg/kg
Outline: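 Female Kunming mice were challenged ip with E. coli 25922 at 2.5 × 10^8 CFU/mouse (n = 10). Peptide at 10 mg/kg in sterile saline was given ip at −24 h or +3 h relative to inoculation. Mice were monitored every 6 h and mortality was recorded for up to 7 days, with humane end points. Survival curves were compared by log-rank test.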

Mus musculus [24] = assay: Stimulation of innate immune response in Kunming mouse assessed as increase of CXCL2 level in peritoneal lavage at 10 mg/kg, ip after 5 hrs; type: functional, organism-based; set-up: dose 10 mg/kg; outline: as §2

CC[C@H](C)[C@H](NC(=O)[C@@H](NC(=O)[C@H](CCCNC(=N)N)NC(=O)[C@@H]1CCCN1C(=O)[C@H](CCCCN)NC(=O)[C@H](CCCCN)NC(=O)[C@H](Cc1ccccc1)NC(=O)[C@H](Cc1ccccc1)NC(=O)[C@H](CCCCN)NC(=O)[C@H](CCCCN)NC(=O)[C@H](C)NC(=O)[C@H](CCCNC(=N)N)NC(=O)[C@H](CCCCN)NC(=O)[C@H](CCCCN)NC(=O)[C@@H](NC(=O)[C@H](CO)NC(=O)[C@H](CC(N)=O)NC(=O)[C@H](CCCCN)NC(=O)[C@H](CC(C)C)NC(=O)[C@H](CCCCN)NC(=O)[C@H](CCCCN)NC(=O)[C@H](Cc1ccccc1)NC(=O)[C@H](Cc1ccccc1)NC(=O)[C@@H](N)CCCCN)C(C)C)C(C)C)C(=O)NCC(=O)N[C@H](C(=O)N[C@@H](CO)C(=O)N[C@H](C(=O)N1CCC[C@H]1C(=O)N[C@@H](Cc1ccccc1)C(=O)O)[C@@H](C)CC)C(C)C (H-KFFKKLKNSVKKRAKKFFKKPRVIGVSIPF-OH)
Activity (Mus musculus [1]): Active
Activity (BMDM [2]): Active
Activity (BMDM [3]): Active
Activity (Mus musculus [4]): Active
Activity (BMDM [5]): Active
Activity (BMDM [6]): inactive
Activity (Mus musculus [7]): Dose-dependent effect
Activity (BMDM [8]): inactive
survival at 10 mg/kg (Mus musculus [9]): > 85%
Activity (BMDM [10]): Active
Activity [11]: 1450 pg/mL
Activity (Mus musculus [12]): Active
Activity (BMDM [13]): Active
Activity (Mus musculus [14]): Active
Activity (Mus musculus [15]): Active
Activity (Mus musculus [16]): inactive
Activity (Mus musculus [17]): inactive
Activity (BMDM [18]): Active
Activity (BMDM [19]): Active
inhibition (RAW264.7): Active
Activity [20]: 156 pg/mL
Activity (Mus musculus [21]): inactive
Activity (Mus musculus [22]): inactive
Activity (Mus musculus [23]): Active
Activity (Mus musculus [24]): Active
